Laboratory results: ChEMBL document CHEMBL1671686, “Carbapenem-resistant KPC-2-producing Escherichia coli in a Tel Aviv Medical Center, 2005 to 2008” (2010)
In brackets after ≈: the same amount, converted by molar mass.

Assays:
Format in all cases: functional
[1] = system: Escherichia coli; assay: Antimicrobial activity against Escherichia coli isolate 157 expressing beta-lactamase KPC2, CTX-M-15, TEM and PFGE cluster 3 isolated from urine of patient by agar dilution method; details: isolate 157, Urine
In short: (§1)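 Clinical carbapenem-resistant E. coli isolates collected Feb 2005–Oct 2008. Carbapenem MICs determined by agar dilution following CLSI protocols.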

[2] = system: Escherichia coli; assay: Antimicrobial activity against Escherichia coli isolate 157T expressing beta-lactamase KPC2 and PFGE cluster 3 isolated from urine of patient by agar dilution method
In short: (§2)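 Transformant strains. Plasmids purified from the clinical isolates were electroporated into E. coli DH10B. Transformants were selected on LB agar with 100 μg/ml ampicillin, and colonies were PCR-screened for blaKPC before susceptibility testing.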

[3] = system: Escherichia coli; assay: Antimicrobial activity against Escherichia coli isolate 329 expressing beta-lactamase KPC2, CTX-M-2, TEM and PFGE cluster 2 isolated from blood of patient by agar dilution method
In short: (§3)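 Clinical carbapenem-resistant E. coli isolates from the hospital, February 2005 to October 2008. Carbapenem MICs were determined by agar dilution following CLSI protocols.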

[4] = system: Escherichia coli; assay: Antimicrobial activity against Escherichia coli isolate 329T expressing beta-lactamase KPC2 and PFGE cluster 2 isolated from blood of patient by agar dilution method; in short: as §2
[5] = system: Escherichia coli; assay: Antimicrobial activity against Escherichia coli isolate 339 expressing beta-lactamase KPC2, TEM and PFGE cluster 5 isolated from peritoneal fluid of patient by agar dilution method; in short: as §3
[6] = system: Escherichia coli; assay: Antimicrobial activity against Escherichia coli isolate 339T expressing beta-lactamase KPC2 and PFGE cluster 5 isolated from peritoneal fluid of patient by agar dilution method; in short: as §2
[7] = system: Escherichia coli; assay: Antimicrobial activity against Escherichia coli isolate 360 expressing beta-lactamase KPC2, CTX-M-15, OXA-9, TEM and PFGE cluster 1 isolated from urine of patient by agar dilution method; details: isolate 360, Urine; in short: as §1
[8] = system: Escherichia coli; assay: Antimicrobial activity against Escherichia coli isolate 360T expressing beta-lactamase KPC2, OXA-9 and PFGE cluster 1 isolated from urine of patient by agar dilution method; in short: as §2
[9] = system: Escherichia coli; assay: Antimicrobial activity against Escherichia coli isolate 386 expressing beta-lactamase KPC2, CTX-M-15, OXA-9, TEM and PFGE cluster 1 isolated from wound of patient by agar dilution method; in short: as §1
[10] = system: Escherichia coli; assay: Antimicrobial activity against Escherichia coli isolate 386T expressing beta-lactamase KPC2, OXA-9 and PFGE cluster 1 isolated from wound of patient by agar dilution method; in short: as §2
[11] = system: Escherichia coli; assay: Antimicrobial activity against Escherichia coli isolate 540 expressing beta-lactamase KPC2, TEM and PFGE cluster 4 isolated from synovial fluid of patient by agar dilution method; in short: as §3
[12] = system: Escherichia coli; assay: Antimicrobial activity against Escherichia coli isolate 543 expressing beta-lactamase KPC2, CTX-M-15, TEM and PFGE cluster 4 isolated from synovial fluid of patient by agar dilution method; in short: as §3
[13] = system: Escherichia coli; assay: Antimicrobial activity against Escherichia coli isolate 543T expressing beta-lactamase KPC2 and PFGE cluster 4 isolated from synovial fluid of patient by agar dilution method; in short: as §2
[14] = system: Escherichia coli; assay: Antimicrobial activity against Escherichia coli isolate 544 expressing beta-lactamase KPC2, TEM and PFGE cluster 4 isolated from abscess of patient by agar dilution method; in short: as §3
[15] = system: Escherichia coli; assay: Antimicrobial activity against Escherichia coli isolate 547 expressing beta-lactamase KPC2, TEM and PFGE cluster 4 isolated from blood of patient by agar dilution method; in short: as §1
[16] = system: Escherichia coli; assay: Antimicrobial activity against Escherichia coli isolate 547T expressing beta-lactamase KPC2 and PFGE cluster 4 isolated from blood of patient by agar dilution method; in short: as §2
[17] = system: Escherichia coli; assay: Antimicrobial activity against Escherichia coli isolate 1679 expressing beta-lactamase KPC2, SHV-12, TEM and PFGE cluster 6 isolated from peritoneal fluid of patient by agar dilution method; in short: as §3
[18] = system: Escherichia coli; assay: Antimicrobial activity against Escherichia coli isolate 1679T expressing beta-lactamase KPC2, TEM and PFGE cluster 6 isolated from peritoneal fluid of patient by agar dilution method; in short: as §2
[19] = system: Escherichia coli; assay: Antimicrobial activity against Escherichia coli DH10B by Etest; details: K-12 DH10B

| Compound | MIC [1] [µg/mL] | MIC [2] [µg/mL] | MIC [3] [µg/mL] | MIC [4] [µg/mL] | MIC [5] [µg/mL] | MIC [6] [µg/mL] | MIC [7] [µg/mL] | MIC [8] [µg/mL] | MIC [9] [µg/mL] | MIC [10] [µg/mL] | MIC [11] [µg/mL] | MIC [12] [µg/mL] | MIC [13] [µg/mL] | MIC [14] [µg/mL] | MIC [15] [µg/mL] | MIC [16] [µg/mL] | MIC [17] [µg/mL] | MIC [18] [µg/mL] | MIC [19] [µg/mL] |
| --- | --- | --- | --- | --- | --- | --- | --- | --- | --- | --- | --- | --- | --- | --- | --- | --- | --- | --- | --- |
| C[C@@H](O)[C@H]1C(=O)N2C(C(=O)O)=C(S[C@@H]3CN[C@H](C(=O)Nc4cccc(C(=O)O)c4)C3)[C@H](C)[C@H]12 | 8 (≈ 16.8 µM) | 4 (≈ 8.41 µM) | 32 (≈ 67.3 µM) | 4 (≈ 8.41 µM) | 16 (≈ 33.6 µM) | 4 (≈ 8.41 µM) | 8 (≈ 16.8 µM) | 1 (≈ 2.1 µM) | 8 (≈ 16.8 µM) | 1 (≈ 2.1 µM) | 16 (≈ 33.6 µM) | 16 (≈ 33.6 µM) | 2 (≈ 4.21 µM) | 16 (≈ 33.6 µM) | 8 (≈ 16.8 µM) | 0.25 (≈ 0.526 µM) | 32 (≈ 67.3 µM) | 1 (≈ 2.1 µM) | 0.023 (≈ 0.0484 µM) |
| C[C@@H](O)[C@H]1C(=O)N2C(C(=O)O)=C(S[C@@H]3CN[C@H](CNS(N)(=O)=O)C3)[C@H](C)[C@H]12 [DORIPENEM] | 2 (≈ 4.76 µM) | 1 (≈ 2.38 µM) | 4 (≈ 9.51 µM) | 1 (≈ 2.38 µM) | 1 (≈ 2.38 µM) | 0.5 (≈ 1.19 µM) | 1 (≈ 2.38 µM) | < 0.5 | 1 (≈ 2.38 µM) | < 0.5 | 1 (≈ 2.38 µM) | 2 (≈ 4.76 µM) | < 0.5 | 1 (≈ 2.38 µM) | < 0.5 | < 0.5 | 8 (≈ 19 µM) | 0.5 (≈ 1.19 µM) | < 0.5 |
